Measurements from BindingDB's records for doi:10.1016/j.bmc.2011.04.027 (University of Mansoura, 2011).

Target: T1, Prostaglandin G/H synthase 1 (Ovis aries, UniProt P05979)
T1 sequence (P05979 whole entry): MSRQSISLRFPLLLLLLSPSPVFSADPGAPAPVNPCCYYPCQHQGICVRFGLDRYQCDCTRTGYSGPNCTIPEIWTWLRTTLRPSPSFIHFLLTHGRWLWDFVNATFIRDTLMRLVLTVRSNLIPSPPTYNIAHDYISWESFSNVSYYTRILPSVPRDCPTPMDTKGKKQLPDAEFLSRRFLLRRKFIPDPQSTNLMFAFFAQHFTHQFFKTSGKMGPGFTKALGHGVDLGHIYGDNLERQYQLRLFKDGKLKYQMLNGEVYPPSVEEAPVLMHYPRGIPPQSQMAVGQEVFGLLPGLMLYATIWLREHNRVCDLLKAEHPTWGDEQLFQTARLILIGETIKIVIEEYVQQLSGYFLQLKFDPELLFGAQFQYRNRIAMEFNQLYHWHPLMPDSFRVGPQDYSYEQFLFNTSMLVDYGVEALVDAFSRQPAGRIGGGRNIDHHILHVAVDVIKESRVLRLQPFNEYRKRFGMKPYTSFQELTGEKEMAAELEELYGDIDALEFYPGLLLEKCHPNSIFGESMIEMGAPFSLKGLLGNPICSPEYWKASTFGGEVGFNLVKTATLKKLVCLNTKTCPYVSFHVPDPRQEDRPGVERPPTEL
Test: Inhibition of ovine COX1 assessed as PGF2alpha production from PGH2 after 5 mins by enzyme immunoassay
Outline: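 Ovine COX-1 in reaction buffer with 2 mM phenol and heme, preincubated with six test concentrations (1 mL final) for 5 min at 37 °C. Arachidonic acid was then added and the reaction stopped with 1 M HCl after 2 min. Prostanoids were reduced with stannous chloride and quantified by competitive acetylcholinesterase-tracer EIA (Ellman's reagent, 410 nm). IC50 came from concentration–inhibition curves, duplicate determinations.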

IC50 [µM] | Compound
> 50 | FC(F)(F)c1[nH]nc(-c2ccc(Cl)cc2)c1N=Nc1ccccc1Cl [3-(4-Chlorophenyl)-4-(2-(2-chlorophenyl)hydrazono)-5-trifuoromethyl)-4H-pyrazole]
> 50 | FC(F)(F)c1cc(N=Nc2c(-c3ccc(Cl)cc3)n[nH]c2C(F)(F)F)cc(C(F)(F)F)c1 [3-(4-Chlorophenyl)-4-(2-(3,5-bis(trifluoromethyl)phenyl)hydrazono)-5-trifuoromethyl)-4H-pyrazole]
> 50 | COc1ccc(N=Nc2c(-c3ccc(Cl)cc3)n[nH]c2C(F)(F)F)cc1 [3-(4-Chlorophenyl)-4-(2-(4-methoxyphenyl)hydrazono)-5-trifuoromethyl)-4H-pyrazole]
> 50 | O=[N+]([O-])c1ccc(/N=N/c2c(-c3ccc(Cl)cc3)n[nH]c2C(F)(F)F)cc1 [3-(4-Chlorophenyl)-4-(2-(4-nitrophenyl)hydrazono)-5-trifuoromethyl)-4H-pyrazole]
